Results reported in ChEMBL document CHEMBL5678814, “Novel Mps1 Kinase Inhibitors with Potent Antitumor Activity” (Mol Cancer Ther, 2016).
The source made the active and inactive calls. No cut-off for these calls is given here.

How the values were obtained:
A2780cis [1] = test: Antitumor activity against human A2780cis cells implanted female athymic NMRI mouse model assessed as induction in KNL1 at Thr-875 phosphorylation at 24 mg/kg,iv administered once for 1 day by immunohistochemical staining; type: functional, organism-based
In short: (§1)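 A2780cis tumors (2×10^6 cells in 100% Matrigel, s.c.) in female NMRI nude mice. Paclitaxel i.v. once at 24 mg/kg on day 1, started at ~52–60 mm2 tumor area. Tumors harvested 36 h after first treatment. Paraffin sections stained with rabbit anti-pThr875 KNL1 or anti-CASC5 (total KNL1), both 1:400. Positive pixels above background scored in three fields per slide.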

A2780cis [2] = test: Antitumor activity against human A2780cis cells implanted female athymic NMRI mouse model assessed as change in KNL1 total level at 24 mg/kg,iv administered for 1 day by immunohistochemical staining; type: functional, organism-based; in short: as §1
A2780cis [3] = test: Antitumor activity against human A2780cis cells xenografted in female athymic NMRI mouse assessed as increase in necrosis at 24 mg/kg,iv administered once for 1 day and measured after 8 hrs by H&E staining
A2780cis [4] = test: Antitumor activity against human A2780cis cells xenografted in female athymic NMRI mouse assessed as induction in atypical mitoses at 24 mg/kg,iv administered once for 1 day and measured after 8 hrs by H&E staining
A2780cis [5] = test: Antitumor activity against human A2780cis cells xenografted in female athymic NMRI mouse assessed as increase in apoptosis at 24 mg/kg,iv administered once for 1 day and measured after 8 hrs by H&E staining
LU387 = test: Antitumor activity against human LU387 cells xenografted female athymic NMRI mouse model assessed as reduction in tumor size at 20 mg/kg,iv administered twice daily intermittent for 1 days on/6 days off; type: functional, organism-based; settings: time 7.0 day, in the assay text read “once daily” for “twice daily”
In short: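 LU387 patient-derived tumor fragments (4–5 mm) transplanted s.c. into the flank of nude mice. Treatment started at ~40 mm2. Paclitaxel i.v. at 20 mg/kg once weekly (1 on/6 off). Tumor area (longest diameter × perpendicular) measured by caliper two to three times weekly. T/C computed from end-of-study tumor areas; 8–10 mice/group.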

[6] = Tmax in female NMRI mouse plasma at 1 mg/kg, po measured after 24 hrs by LC/-MS/MS analysis
[7] = Half life in male Wistar rat plasma at 0.5 mg/kg, iv measured after 24 hrs by LC/-MS/MS analysis; type: ADME, organism-based
[8] = Antitumor activity against human A2780cis cells xenografted female athymic NMRI mouse model assessed as T/C ratio at 5 mg/kg, po administered twice daily intermittent for 2 days on/5 days off; type: functional; settings: time 7 day
[9] = tested on: KATO III stomach cancer cell line; test: Antiproliferative activity against human KATO III stomach cancer cell line assessed as cell growth inhibition incubated for 96 hrs by MTS assay; type: functional, cell-based
[10] = Cmax in female NMRI mouse plasma at 1 mg/kg, po measured after 24 hrs by LC/-MS/MS analysis
[11] = Cmax in male Wistar rat plasma at 0.5 mg/kg, po measured after 24 hrs by LC/-MS/MS analysis; type: ADME, organism-based
In short: (§2)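 Male Wistar rats given 0.5 mg/kg orally. Plasma collected from 8 min to 24 h, precipitated with ice-cold acetonitrile (1:5), and analysed by LC/MS-MS. Cmax and Tmax read directly from concentration–time profiles.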

[12] = Toxicity in human A2780cis cells xenografted female athymic NMRI mouse model assessed as change in body weight at 5 mg/kg, po administered twice daily intermittent for 2 days on/5 days off; type: organism-based; settings: in vivo, 168 h, time 7 day
In short: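 A2780cis cells (2×10^6 in 100% Matrigel) implanted s.c. in athymic mice. Treatment started at ~30 mm2. Oral dosing twice daily, 2 days on/5 days off, with PEG 400/ethanol/Solutol vehicle controls. Dose based on individual body weight. Body weight monitored two to three times weekly as toxicity measure; >20% loss deemed toxic.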

[13] = Antitumor activity against human A2780cis cells implanted female athymic NMRI mouse model assessed as reduction in KNL1 at Thr-875 phosphorylation at 4 mg/kg,po administered for 2 days by immunohistochemical staining relative to control; type: functional; parameters: scale not given: the % may be the effect or the level left; settings: time 2 day
[14] = Half life in female CD1 mouse plasma at 1 mg/kg, iv measured after 24 hrs by LC/-MS/MS analysis; type: ADME, organism-based
In short: (§3)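 Female CD1 mice received a single iv bolus of 1.0 mg/kg in 50% PEG 400, 10% ethanol and 40% water. Plasma was sampled at 2, 5, 15, 30 and 45 min and at 1, 2, 4, 6, 8 and 24 h, precipitated with ice-cold acetonitrile (1:5), and supernatants were quantified by LC/MS-MS. Parameters were estimated from plasma concentration data, with AUC by the log-linear trapezoidal rule.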

[15] = Oral bioavailability in female NMRI mouse plasma at 1 mg/kg measured after 24 hrs by LC/-MS/MS analysis
[16] = Volume of distribution at steady state in female CD1 mouse plasma at 1 mg/kg, iv measured after 24 hrs by LC/-MS/MS analysis; type: ADME, organism-based; settings: read-out: Vdss; in short: as §3
[17] = Tmax in male Wistar rat plasma at 0.5 mg/kg, po measured after 24 hrs by LC/-MS/MS analysis; type: ADME, organism-based; in short: as §2
[18] = Oral bioavailability in male Wistar rat plasma at 0.5 mg/kg measured after 24 hrs by LC/-MS/MS analysis; type: ADME, organism-based
NCI-H1299 = test: Synergistic antitumor activity against human NCI-H1299 cells xenografted female athymic NMRI mouse model assessed as MTD at 3 mg/kg,po administered twice daily intermittent for 2 days on/5 days off in the presence of paclitaxel relative to control; type: functional; settings: time 7 day
LXF-289 cell line = test: Antiproliferative activity against human LXF-289 cell line assessed as cell growth inhibition incubated for 96 hrs by crystal violet staining; settings: LXF-289, 96 h
[19] = Synergistic toxicity in human NCI-H1299 cells xenografted female athymic NMRI mouse model assessed as body weight loss at 3 mg/kg,po administered twice daily intermittent for 2 days on/5 days off in the presence of paclitaxel relative to control; type: organism-based; settings: in vivo, 168 h, time 7 day
In short: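 NCI-H1299 cells (3×10^6 in 100% Matrigel) implanted s.c. in the inguinal region of athymic mice. Treatment started on day 8 at ~30 mm2. Mps1 inhibitor given p.o. 3 mg/kg twice daily, 2 days on/5 off. Paclitaxel i.v. 20 mg/kg once weekly, given within 1 h of the inhibitor on the same day. Body weight tracked two to three times weekly; >20% loss deemed toxic.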

[20] = Volume of distribution at steady state in male Wistar rat plasma at 0.5 mg/kg, iv measured after 24 hrs by LC/-MS/MS analysis; type: ADME, organism-based; settings: read-out: Vdss
Caov-3 cell line = test: Antiproliferative activity against human Caov-3 cell line assessed as cell growth inhibition incubated for 96 hrs by crystal violet staining; settings: Caov-3, 96 h
[21] = Antitumor activity against human A2780cis cells implanted female athymic NMRI mouse model assessed as reduction in KNL1 at Thr-875 phosphorylation at 2 mg/kg,po administered for 2 days by immunohistochemical staining relative to control; type: functional; parameters: scale not given: the % may be the effect or the level left; settings: time 2 day
[22] = Clearance in male Wistar rat blood at 0.5 mg/kg, iv measured after 24 hrs by LC/-MS/MS analysis; type: ADME, organism-based
SUM149PT = test: Synergistic antitumor activity against human SUM149 cells xenografted female athymic NMRI mouse model assessed as MTD at 1.5 mg/kg,po administered twice daily intermittent for 2 days on/5 days off measured after 48 days treatment in the presence of paclitaxel relative to control; settings: time 48 day
[23] = Clearance in female CD1 mouse blood at 1 mg/kg, iv measured after 24 hrs by LC/-MS/MS analysis; type: ADME, organism-based
In short: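 Single dose to female mice, i.v. as bolus (1.0 mg/kg) or oral (1 mg/kg), in 50% PEG 400/10% ethanol/40% water. Plasma sampled up to 24 h: 2 min–24 h after i.v., 8 min–24 h after p.o. Samples precipitated with ice-cold acetonitrile (1:5) and analysed by LC/MS-MS. AUC by log-linear trapezoidal rule; Cmax and Tmax read directly from the profiles.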

Structure (SMILES): CC(=O)O[C@H]1C(=O)[C@@]2(C)[C@H]([C@H](OC(=O)c3ccccc3)[C@]3(O)C[C@H](OC(=O)[C@H](O)[C@@H](NC(=O)c4ccccc4)c4ccccc4)C(C)=C1C3(C)C)[C@]1(OC(C)=O)CO[C@@H]1C[C@@H]2O
- Activity (A2780cis [1]): Active
- Activity (A2780cis [2]): Active
- Activity (A2780cis [3]): Active
- Activity (A2780cis [4]): Active
- Activity (A2780cis [5]): Active
- Activity (LU387): Active

Structure (SMILES): COc1ccc(Oc2cc(NCCC(F)(F)F)c3ncc(-c4ccc(C(=O)NC5CC5)c(C)c4)n3n2)c(F)c1F [BAY-1217389]
- Tmax [6]: 7 h
- half-life [7]: 7.8 h
- T/C [8]: 0.53
- IC50 [9]: > 300 nM
- Cmax [10]: 74 ng/mL
- Cmax [11]: 177 ng/mL
- Activity [12]: Non-Toxic
- Activity [13]: 80%
- half-life [14]: 4.1 h
- bioavailability [15]: 37%
- Vd [16]: 2.7 L/kg
- Tmax [17]: 1.5 h
- bioavailability [18]: 73%
- MED (NCI-H1299): 60%
- IC50 (LXF-289 cell line): 3.3 nM
- Activity [19]: > 10%
- Vd [20]: 2.2 L/kg
- IC50 (Caov-3 cell line): 36 nM
- Activity [21]: 60%
- clearance [22]: 9 mL/min/kg
- MED (SUM149PT): 30%
- clearance [23]: 13.7 mL/min/kg
